Calls of active or inactive are those of the source. The rule behind the calls is not given here.

Series [1] is described as follows: Antiproliferative activity against human HCT116 cells after 72 hrs by MTT assay. In kind it is functional, cell-based. Particulars: HCT-116, 72 h. For orientation: Tetrazolium assays rely on reduction of a dye to a coloured formazan, in cell work by metabolically active cells.
Series [2] has as its target T1, NAD-dependent protein deacetylase sirtuin-1 (Homo sapiens, UniProt Q96EB6).
T1 sequence (Q96EB6 whole entry): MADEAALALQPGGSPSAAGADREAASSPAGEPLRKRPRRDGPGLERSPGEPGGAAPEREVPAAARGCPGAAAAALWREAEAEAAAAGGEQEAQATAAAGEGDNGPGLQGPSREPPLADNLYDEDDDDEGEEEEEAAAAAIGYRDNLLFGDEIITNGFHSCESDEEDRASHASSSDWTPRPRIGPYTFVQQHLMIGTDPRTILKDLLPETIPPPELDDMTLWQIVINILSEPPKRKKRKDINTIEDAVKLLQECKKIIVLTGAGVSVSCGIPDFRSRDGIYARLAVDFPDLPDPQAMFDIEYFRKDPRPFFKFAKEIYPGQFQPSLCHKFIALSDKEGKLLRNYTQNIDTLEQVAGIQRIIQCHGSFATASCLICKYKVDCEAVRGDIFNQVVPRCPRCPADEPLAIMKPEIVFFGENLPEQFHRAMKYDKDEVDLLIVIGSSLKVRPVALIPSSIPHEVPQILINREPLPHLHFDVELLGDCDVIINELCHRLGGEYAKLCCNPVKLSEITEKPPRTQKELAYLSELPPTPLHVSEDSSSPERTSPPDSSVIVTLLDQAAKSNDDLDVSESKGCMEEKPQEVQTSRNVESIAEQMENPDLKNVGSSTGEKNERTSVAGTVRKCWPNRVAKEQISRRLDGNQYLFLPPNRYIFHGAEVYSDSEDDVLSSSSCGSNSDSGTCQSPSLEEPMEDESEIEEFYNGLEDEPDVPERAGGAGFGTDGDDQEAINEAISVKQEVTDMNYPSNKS
Description: Inhibition of human recombinant SIRT1 deacetylase activity using Arg-His-Lys-Lys(epsilon-acetyl)-AMC as substrate incubated for 45 mins by fluorescence analysis.

The test system of a further series is K562. The experiment in a line: Drug uptake in human K562 cells at 3 uM incubated for 2 hrs in presence of verapamil by flow cytometric analysis. In kind it is ADME, cell-based. Particulars: k562, 2 h. In outline: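 K562 and K562/4 cells incubated 2 h with 3 µM compound; uptake measured by flow cytometry as ratios (arbitrary units) of mean fluorescence channels of the histograms; verapamil (10 µM), a Pgp transport blocker, added 30 min before compound where used.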
Background: In flow cytometry, cells or beads pass a laser one at a time.

Series [3] relates to AGS. Description: Induction of apoptosis in human AGS cells assessed as late apoptotic cells at 0.05 uM after 24 hrs by annexin V-FITC staining-based flow cytometric analysis (Rvb=0.3%). In kind it is functional. The gist of the method:
(§1)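 AGS cells exposed to compound for 24 h; Annexin V-FITC staining and flow cytometry used to give percentage of apoptotic cells; mean ± S.E. from at least three independent experiments.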

Series [4] deals with AGS. The experiment in a line: Induction of apoptosis in human AGS cells assessed as late apoptotic cells at 1 uM after 24 hrs by annexin V-FITC staining-based flow cytometric analysis (Rvb=0.3%). In kind it is functional. The gist of the method: as §1
For series [5], the system named is AGS. Description: Increase in intracellular NAD+/NADH ratio in human AGS cells at 5 uM incubated for 5 mins. It counts as functional, cell-based.
In series [6] the test system is AGS. The experiment in a line: Upregulation of acetylated p53 level in human AGS cells at 1 and 5 uM after 24 hrs by Western blot analysis. In kind it is functional, cell-based. (In general: A western blot detects proteins with antibodies after separation by electrophoresis.)
For series [7], the system named is AGS. Description: Downregulation of SIRT1 protein level in human AGS cells at 1 and 5 uM after 24 after 24 hrs by Western blot analysis. In kind it is functional, cell-based.
Series [8] relates to AGS. Description: […] in human AGS cells assessed as downregulation of N-Cad after 24 hrs by Western blot analysis. In kind it is functional, cell-based.
In a further series the test system is MRC5. The experiment in a line: Antiproliferative activity against human MRC5 cells after 72 hrs by cell impedance based study. Particulars: MRC5, 72 h.
Series [9] has as its target T2, Ecto-NOX disulfide-thiol exchanger 2 (Homo sapiens) (UniProt Q16206).
T2 sequence (whole entry): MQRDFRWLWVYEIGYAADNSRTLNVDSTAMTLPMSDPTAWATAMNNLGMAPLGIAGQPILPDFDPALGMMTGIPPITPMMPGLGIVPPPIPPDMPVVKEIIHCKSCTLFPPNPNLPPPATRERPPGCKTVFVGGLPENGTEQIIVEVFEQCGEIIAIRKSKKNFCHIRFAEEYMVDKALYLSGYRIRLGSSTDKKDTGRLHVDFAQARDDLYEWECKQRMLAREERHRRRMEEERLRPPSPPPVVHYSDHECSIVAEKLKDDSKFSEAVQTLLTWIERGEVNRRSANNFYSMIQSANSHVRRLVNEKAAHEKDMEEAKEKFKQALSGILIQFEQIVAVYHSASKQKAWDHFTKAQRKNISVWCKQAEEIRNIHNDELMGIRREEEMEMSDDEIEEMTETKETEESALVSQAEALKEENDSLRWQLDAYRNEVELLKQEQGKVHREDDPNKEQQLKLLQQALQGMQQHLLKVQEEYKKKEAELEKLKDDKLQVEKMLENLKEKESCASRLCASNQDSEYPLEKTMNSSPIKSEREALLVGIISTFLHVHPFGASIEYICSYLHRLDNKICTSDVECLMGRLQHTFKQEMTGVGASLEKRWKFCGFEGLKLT
Description: Inhibition of tNOX in human AGS cells assessed as decrease in intracellular NAD+/NADH ratio in human AGS cells at 5 uM incubated for 5 mins.

Series [10] deals with DNA topoisomerase 2-alpha (Homo sapiens) (UniProt P11388). Description: Inhibition of Top2 (unknown origin)-mediated relaxation of pBR322 DNA at 0.1 to 2.5 uM incubated for 30 mins by ethidium bromide staining-based gel electrophoresis assay.
DNA topoisomerase 2-alpha (Homo sapiens), sequence (P11388 whole entry): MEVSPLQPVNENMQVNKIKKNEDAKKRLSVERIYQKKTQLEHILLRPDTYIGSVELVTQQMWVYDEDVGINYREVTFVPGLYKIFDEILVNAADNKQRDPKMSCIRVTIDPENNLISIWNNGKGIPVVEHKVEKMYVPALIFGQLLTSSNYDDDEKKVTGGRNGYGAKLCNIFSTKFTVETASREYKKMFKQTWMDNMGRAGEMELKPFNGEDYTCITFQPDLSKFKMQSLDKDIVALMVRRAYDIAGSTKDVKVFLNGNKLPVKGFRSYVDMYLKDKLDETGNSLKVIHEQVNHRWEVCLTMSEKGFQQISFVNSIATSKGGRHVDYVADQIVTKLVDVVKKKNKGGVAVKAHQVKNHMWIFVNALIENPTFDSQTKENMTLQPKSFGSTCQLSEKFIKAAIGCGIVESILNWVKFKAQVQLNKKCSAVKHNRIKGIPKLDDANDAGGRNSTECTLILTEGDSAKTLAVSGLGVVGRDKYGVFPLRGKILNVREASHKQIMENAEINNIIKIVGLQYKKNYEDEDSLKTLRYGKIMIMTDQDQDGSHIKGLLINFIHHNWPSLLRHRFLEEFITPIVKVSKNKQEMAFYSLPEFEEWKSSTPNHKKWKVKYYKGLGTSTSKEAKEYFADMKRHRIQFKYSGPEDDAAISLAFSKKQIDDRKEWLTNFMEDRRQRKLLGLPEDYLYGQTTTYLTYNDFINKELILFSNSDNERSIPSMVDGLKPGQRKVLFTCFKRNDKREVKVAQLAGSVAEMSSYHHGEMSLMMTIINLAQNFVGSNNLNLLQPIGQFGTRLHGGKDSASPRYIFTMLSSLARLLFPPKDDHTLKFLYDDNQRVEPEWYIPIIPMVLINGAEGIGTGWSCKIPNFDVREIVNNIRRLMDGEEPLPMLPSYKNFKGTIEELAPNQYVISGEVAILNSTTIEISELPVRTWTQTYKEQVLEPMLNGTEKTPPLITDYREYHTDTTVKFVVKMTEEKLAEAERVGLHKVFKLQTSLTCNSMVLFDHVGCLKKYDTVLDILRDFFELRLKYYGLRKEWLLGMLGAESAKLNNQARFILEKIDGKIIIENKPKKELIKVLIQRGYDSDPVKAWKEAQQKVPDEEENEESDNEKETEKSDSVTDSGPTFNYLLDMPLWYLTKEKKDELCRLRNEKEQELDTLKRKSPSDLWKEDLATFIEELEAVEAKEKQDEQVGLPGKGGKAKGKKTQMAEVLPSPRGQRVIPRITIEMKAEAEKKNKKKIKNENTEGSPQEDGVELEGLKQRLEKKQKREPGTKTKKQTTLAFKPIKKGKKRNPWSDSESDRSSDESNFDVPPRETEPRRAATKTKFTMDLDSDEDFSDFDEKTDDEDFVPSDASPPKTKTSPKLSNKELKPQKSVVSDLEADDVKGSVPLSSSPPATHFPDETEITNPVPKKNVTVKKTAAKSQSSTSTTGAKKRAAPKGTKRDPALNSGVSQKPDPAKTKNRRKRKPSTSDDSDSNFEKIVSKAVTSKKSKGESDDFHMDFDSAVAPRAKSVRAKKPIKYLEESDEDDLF

As usually defined, the IC50 is the concentration needed to halve the response being measured. On to `CNCCNc1c2c(c(NCCNC)c3occc13)C(=O)c1ccccc1C2=O`, for which the IC50 stood at 100 nM in series [1], 3930 nM in series [2] and 780 nM in the series with MRC5. Moreover, the Drug uptake entry in the series on K562 is reported as “Active”. The Activity with AGS [3] was found to be 0.7%; with AGS [4], 1.3%. Further, the result with AGS [5] was inactive. The outcome in the series with AGS [6], in the series on AGS [7] and in the series with AGS [8] was Active. Besides, the inhibition result in series [9] and in series [10] was “Active” in each case.

The values above are taken from ChEMBL document CHEMBL3745659, “Synthesis and Characterization of 4,11-Diaminoanthra[2,3-b]furan-5,10-diones: Tumor Cell Apoptosis through tNOX-Modulated NAD(+)/NADH Ratio and SIRT1” (J Med Chem, 2015).
